Test results: ChEMBL document CHEMBL4007449, “Novel multi-substituted benzyl acridone derivatives as survivin inhibitors for hepatocellular carcinoma treatment” (Eur J Med Chem, 2017)
pIC50: −log10 of the molar value. The source made the active and inactive calls. No cut-off for these calls is given here.

Assays:
HepG2 [1] = assay: Antiproliferative activity against human HepG2 cells after 48 hrs by MTT assay; format: functional, cell-based; conditions: HepG2, 48 h
Method in brief: (§1)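 Cells grown in DMEM with 10% FBS at 37 °C, 5% CO2; seeded at 6 × 10^3 cells/well, allowed to attach 12 h, then exposed to compound at final 50, 25, 10, 1 and 0.1 µM for 48 h. MTT (5 mg/mL) added for 4 h, formazan dissolved in DMSO, absorbance read at 490 nm; IC50 taken from the resulting curve.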

MCF7 = assay: Antiproliferative activity against human MCF7 cells after 48 hrs by MTT assay; format: functional, cell-based; conditions: MCF7, 48 h; method in brief: as §1
Homo sapiens [2] = organism: Homo sapiens; assay: Inhibition of recombinant human topoisomerase-2-mediated decatenation at 10 uM using kinetoplast DNA as substrate after 30 mins agarose gel electrophoresis method relative to control
Method in brief: (§2)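 Human Topo II decatenation run by a contract laboratory. Compound or 50% DMSO combined with reaction mix and diluted enzyme, incubated 35 ± 2 °C for 30 min, then stop buffer added. Products separated on 1% agarose, stained 10 min with 2.3 µg/ml ethidium bromide, destained 20 min, bands quantified densitometrically. Doxorubicin at 1 and 10 µM as positive controls, no-compound negative control; run in duplicate.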

[3] = target: Baculoviral IAP repeat-containing protein 5 (Homo sapiens) (UniProt O15392); assay: Binding affinity to survivin (unknown origin) up to 1.8 uM after 20 mins by spectrofluorimetric titration method
[4] = Antiproliferative activity against human QGY7701 cells after 48 hrs by MTT assay; format: cell-based; conditions: QGY7701, 48 h; method in brief: as §1
[5] = target: Baculoviral IAP repeat-containing protein 5 (Homo sapiens) (UniProt O15392); assay: Binding affinity to survivin (unknown origin) after 20 mins by spectrofluorimetric titration method
Method in brief: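 Intrinsic fluorescence titration of purified survivin (0.3 µM) in 10 mM PBS, pH 7.4, at 37 °C. Compound added to final 0–1.6 µM; 20 min incubation before recording emission spectra with excitation at 280 nm. Spectra compared with and without survivin.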

[6] = target: T1, DNA topoisomerase 1 (Homo sapiens) (UniProt P11387); assay: Inhibition of recombinant human topoisomerase-1-mediated relaxation of pBR322 DNA substrate after 30 mins agarose gel electrophoresis method
T1 sequence (whole entry): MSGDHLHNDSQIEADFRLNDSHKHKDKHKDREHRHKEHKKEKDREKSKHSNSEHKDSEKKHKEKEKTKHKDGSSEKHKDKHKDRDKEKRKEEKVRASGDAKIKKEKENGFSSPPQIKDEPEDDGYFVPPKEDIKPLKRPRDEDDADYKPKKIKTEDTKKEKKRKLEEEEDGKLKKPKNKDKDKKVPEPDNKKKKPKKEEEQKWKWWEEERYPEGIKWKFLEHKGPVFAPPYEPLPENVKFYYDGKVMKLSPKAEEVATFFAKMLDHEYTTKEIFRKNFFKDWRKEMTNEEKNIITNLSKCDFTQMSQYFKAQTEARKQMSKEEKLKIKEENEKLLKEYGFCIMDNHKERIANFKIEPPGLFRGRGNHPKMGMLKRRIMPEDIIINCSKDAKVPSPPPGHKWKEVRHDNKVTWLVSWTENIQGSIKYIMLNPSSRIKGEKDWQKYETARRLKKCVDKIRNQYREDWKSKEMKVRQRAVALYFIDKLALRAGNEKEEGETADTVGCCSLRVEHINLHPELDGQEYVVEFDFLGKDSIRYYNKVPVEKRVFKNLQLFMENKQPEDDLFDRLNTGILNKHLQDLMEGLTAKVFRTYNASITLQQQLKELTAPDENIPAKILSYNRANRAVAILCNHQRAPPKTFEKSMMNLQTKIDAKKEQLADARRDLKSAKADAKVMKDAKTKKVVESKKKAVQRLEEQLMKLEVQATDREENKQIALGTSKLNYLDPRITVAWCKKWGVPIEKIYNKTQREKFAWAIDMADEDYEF

HepG2 [7] = assay: Upregulation of cleaved PARP expression in human HepG2 cells up to 10 uM after 24 hrs by Western blot method; format: functional, cell-based
Method in brief: (§3)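 HepG2 cells in 6 cm dishes exposed to a range of concentrations (1–10 µM) for 24 h. Lysate protein measured by BCA, run on 12% SDS-PAGE and transferred to PVDF. Membrane blocked in 5% milk for 1 h, primary antibody overnight at 4 °C, bands imaged after antibody hybridisation.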

HepG2 [8] = assay: Downregulation of survivin expression in human HepG2 cells after 24 hrs by Western blot method; format: functional, cell-based; method in brief: as §3
Homo sapiens [9] = organism: Homo sapiens; assay: Inhibition of recombinant human topoisomerase-2-mediated decatenation at 50 uM using kinetoplast DNA as substrate after 30 mins agarose gel electrophoresis method relative to control; method in brief: as §2
HepG2 [10] = assay: Downregulation of Bcl2 expression in human HepG2 cells at 10 uM after 24 hrs by Western blot method; format: functional, cell-based; method in brief: as §3
Bos taurus = organism: Bos taurus; assay: Binding affinity to calf thymus DNA at 40 uM after 5 mins by UV absorbance spectrophotometric method; conditions: in the assay text read “fluorescence spectroscopic method” for “UV absorbance spectrophotometric method”
Method in brief: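 Fluorescence emission titration on a spectrofluorometer in 5 mM Tris, 50 mM NaCl, pH 7.2. Compound fixed at 40 µM final; ct DNA added at 0, 8, 16, 24, 32, 40, 60, 80 and 120 µM final. DNA concentration set by UV using ε260 = 6600 M-1 cm-1. Excitation 280 nm; 5 min incubation before reading.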

HepG2 [11] = assay: Upregulation of cleaved caspase-7 expression in human HepG2 cells at 10 uM after 24 hrs by Western blot method; format: functional, cell-based; method in brief: as §3
Mus musculus [12] = assay: Toxicity in nude mouse ectopically xenografted with human HepG2 cells assessed as liver weight at 25 mg/kg, ip administered once in 2 days measured after 30 days (reference value: 0.069 to 0.434 g); format: organism-based; conditions: in vivo, 720 h
Mus musculus [13] = assay: Toxicity in nude mouse ectopically xenografted with human HepG2 cells assessed as spleen weight index at 25 mg/kg, ip administered once in 2 days measured after 30 days (reference value: 0.002 to 0.0106); format: organism-based; conditions: in vivo, 720 h
Mus musculus [14] = assay: Toxicity in nude mouse ectopically xenografted with human HepG2 cells assessed as spleen weight at 25 mg/kg, ip administered once in 2 days measured after 30 days (reference value: 0.071 to 0.248 g); format: organism-based; conditions: in vivo, 720 h
HepG2 [15] = assay: Antitumor activity against human HepG2 cells ectopically xenografted in nude mouse assessed as tumor growth inhibition at 25 mg/kg, ip administered once in 2 days measured after 30 days relative to control; format: functional; conditions: read-out: TGI
Mus musculus [16] = assay: Toxicity in nude mouse ectopically xenografted with human HepG2 cells assessed as liver weight index at 25 mg/kg, ip administered once in 2 days measured after 30 days (reference value: 0.0009 to 0.0187); format: organism-based; conditions: in vivo, 720 h
Mus musculus [17] = assay: Toxicity in nude mouse ectopically xenografted with human HepG2 cells assessed as body weight loss at 25 mg/kg, ip administered once in 2 days measured after 10 days relative to control; format: organism-based; conditions: in vivo, 240 h

Sequence of Baculoviral IAP repeat-containing protein 5 (Homo sapiens) (O15392 whole entry): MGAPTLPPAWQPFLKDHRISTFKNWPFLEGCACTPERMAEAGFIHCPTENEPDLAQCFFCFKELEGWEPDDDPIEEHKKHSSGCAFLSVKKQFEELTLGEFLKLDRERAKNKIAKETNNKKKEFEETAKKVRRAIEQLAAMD

SMILES	pIC50 (HepG2 [1])	pIC50 (MCF7)	also measured
CN(C)CCCNC(=O)c1ccc(N(C)C)c2c(=O)c3cccc([N+](=O)[O-])c3[nH]c12	4.43	5.03	
COc1cc(CNc2ccc(C(=O)NCCN(C)C)c3[nH]c4c(OC)cccc4c(=O)c23)cc(OC)c1OC	< 4.30	< 4.30	
COCCNC(=O)c1ccc(NCc2cccc(OC)c2)c2c(=O)c3cccc(C)c3[nH]c12	< 4.30	< 4.30	
COc1ccc(CNc2ccc(C(=O)NCCCN(C)C)c3[nH]c4c(N)cccc4c(=O)c23)cc1	5.25	4.87	
Cc1cccc2c(=O)c3c(NCc4ccccc4)ccc(C(=O)NCCN(C)C)c3[nH]c12	5.10	5.26	
COc1cc(CNc2ccc(C(=O)NCCN(C)C)c3[nH]c4c([N+](=O)[O-])cccc4c(=O)c23)cc(OC)c1OC	5.15	5.24	
COc1cccc2c1C(=O)c1c(O)c3c(c(O)c1C2=O)C[C@@](O)(C(=O)CO)C[C@@H]3O[C@H]1C[C@H](N)[C@H](O)[C@H](C)O1			inhibition (Homo sapiens [2]): 74.4%
COc1cccc2c(=O)c3c(NN)ccc(C(=O)NCCCN(C)C)c3[nH]c12	4.91	4.83	
COCCN1C(C)=[N+](Cc2cnccn2)C2Cc3ccccc3CC21 (centres undefined)	4.82	5.38	Activity [3]: inactive
CN(C)CCCNC(=O)c1ccc(NCc2ccccc2)c2c(=O)c3cccc([N+](=O)[O-])c3[nH]c12	5.61	5.53	pIC50 [4]: 5.40
CN(C)CCNC(=O)c1ccc(NCc2ccccc2)c2c(=O)c3cccc([N+](=O)[O-])c3[nH]c12	5.02	5.25	
COc1cccc2c(=O)c3c(Cl)ccc(C(=O)NCCN(C)C)c3[nH]c12	4.61	4.73	
CN(C)CCNC(=O)c1ccc(Cl)c2c(=O)c3cccc([N+](=O)[O-])c3[nH]c12	4.84	5.64	
COCCNC(=O)c1ccc(NCc2ccccc2)c2c(=O)c3cccc(C)c3[nH]c12	4.77	< 4.30	
CCc1ccc(CNc2ccc(C(=O)NCCCN(C)C)c3[nH]c4c([N+](=O)[O-])cccc4c(=O)c23)cc1	5.24	5.33	
COCCNC(=O)c1ccc(NCc2cc(OC)c(OC)c(OC)c2)c2c(=O)c3cccc(C)c3[nH]c12	< 4.30	< 4.30	
COc1ccc(CNc2ccc(C(=O)NCCCN(C)C)c3[nH]c4c([N+](=O)[O-])cccc4c(=O)c23)cc1			Activity [5]: Dose-dependent effect; inhibition [6]: inactive; Activity (HepG2 [7]): Active; Activity (HepG2 [8]): Dose-dependent effect; inhibition (Homo sapiens [9]): 10.9%; Activity (HepG2 [10]): Active; Activity (Bos taurus): inactive; Activity (HepG2 [11]): Active

SMILES	pIC50 (HepG2 [1])	pIC50 (MCF7)	also measured
COc1ccc(CNc2ccc(C(=O)NCCN(C)C)c3[nH]c4c(Cl)cc(Cl)cc4c(=O)c23)cc1	4.76	4.76	
COc1cccc2c(=O)c3c(NCc4ccccc4)ccc(C(=O)NCCN(C)C)c3[nH]c12	5.26	4.86	
COc1ccc(CNc2ccc(C(=O)NCCCN(C)C)c3[nH]c4c(OC)cccc4c(=O)c23)cc1	4.97	5.00	
COc1cccc(CNc2ccc(C(=O)NCCN(C)C)c3[nH]c4c([N+](=O)[O-])cccc4c(=O)c23)c1	5.06	5.29	
COc1cc(CNc2ccc(C(=O)NCCN(C)C)c3[nH]c4c(C)cccc4c(=O)c23)cc(OC)c1OC	5.30	5.30	
O=c1[nH]cc(F)c(=O)[nH]1 [FLUOROURACIL]			Activity (Mus musculus [12]): 0.062 to 0.419 g; Activity index (Mus musculus [13]): 0.005 to 0.0144; Activity (Mus musculus [14]): 0.091 to 0.26 g; inhibition in vivo at 25 mg/kg (HepG2 [15]): 64%; Activity index (Mus musculus [16]): 0.0034 to 0.0231; Activity (Mus musculus [17]): 30%
COc1ccc(CNc2ccc(C(=O)NCCN(C)C)c3[nH]c4c(C)cccc4c(=O)c23)cc1	5.68	5.16	pIC50 [4]: 5.16
COc1ccc(CNc2ccc(C(=O)NCCN(C)C)c3[nH]c4c(OC)cccc4c(=O)c23)cc1	5.29	5.21	
Cc1cccc2c(=O)c3c(NN)ccc(C(=O)NCCN(C)C)c3[nH]c12	5.05	4.89	
Cc1cccc2c(=O)c3c(Cl)ccc(C(=O)NCCN(C)C)c3[nH]c12	< 4.30	< 4.30	
COCCNC(=O)c1ccc(NCc2ccc(OC)cc2)c2c(=O)c3cccc(C)c3[nH]c12	< 4.30	< 4.30	
COc1ccc(CNc2ccc(C(=O)NCCN(C)C)c3[nH]c4c([N+](=O)[O-])cccc4c(=O)c23)cc1	5.35	5.98	
COc1ccc(CNc2ccc(C(=O)NCCCN(C)C)c3[nH]c4c(C)cccc4c(=O)c23)cc1	5.23	5.39	
COc1cccc(CNc2ccc(C(=O)NCCN(C)C)c3[nH]c4c(C)cccc4c(=O)c23)c1	5.55	5.44	pIC50 [4]: 5.51
CN(C)CCNC(=O)c1ccc(N(C)C)c2c(=O)c3cccc([N+](=O)[O-])c3[nH]c12	4.54	5.45	
COCCNC(=O)c1ccc(NCc2ccc(C(F)(F)F)cc2)c2c(=O)c3cccc(C)c3[nH]c12	< 4.30	< 4.30	
